Screens deposited in PubChem BioAssay by several laboratories.
Ba/F3 V617F tox – lowers viability of Ba/F3 cells expressing EpoR and JAK2V617F; ATP luminescence; inhibition, % at 5.6 µM; hit rate 1.1% among 220,000;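 active = inhibition above the campaign mean plus 3 SD over all tested compounds, cut at about 24% in these data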;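 note: cytokine-independent growth of Ba/F3 cells driven by EpoR plus mutant JAK2; 0% = DMSO-treated cells and 100% = JAK inhibitor I control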
Lmaj promast – inhibitors of Leishmania major promastigote growth | inhibition, % at 10 µM | AID 1063 | hit rate 9% among 200,000 | Leishmania major promastigotes, resazurin fluorescence viability; in the data active = inhibition above about 50%;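 note: promastigotes grown with compound for 44 hours at 28 °C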
MT stabilizer – microtubule stabilizers in HeLa cells. HeLa tubulin immunostaining HCS, 24 h; share of cells brighter than vehicle mean+2SD. % tubulin-high responders, % at 10 µM. hit rate 0.83% among 200,000. AID 2205;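 active = plate Z-score above 3 for both tubulin-high and condensed-nucleus cell shares, with cell loss under 80%, at 10 µM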;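 note: anti alpha tubulin signal scored within the nucleus-defined area of each cell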
b-catenin transl – beta-catenin nuclear translocation modulation. HeLa beta-catenin nuclear translocation, immunofluorescence imaging. nuclear translocation activity, % at 5 µM. hit rate 0.3% among 190,000. AID 1665;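 active = nuclear translocation activity above 50% at 5 µM, with a well cell count of 50 or more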;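 note: per-cell ratio of nuclear to cytoplasmic median beta-catenin stain intensity; plate controls were DMSO negative control for no effect and GSK-3 inhibitor IX positive control for full effect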
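Test system: human HeLa cells, native beta-catenin. Compound dosing: 5 µM primary single dose, 0.1% DMSO, 0.02–20 µM confirmation series. Incubation: compound exposure 24 h at 37°C. Detection: beta-catenin immunostaining with DAPI counterstain, 20x imaging, 6 fields/well. Read-out basis: Nuclear/cytoplasmic beta-catenin signal ratio, % activation.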
BaF3 parental – counter-screen for JAK2V617F inhibitors: parental Ba/F3 viability inhibitors; CellTiter-Glo ATP luminescence; inhibition, % at 5.6 µM; hit rate 1.1% among 220,000; AID 1486;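 active = inhibition above a per-campaign cutoff, the mean inhibition of all tested compounds plus 3 SD, cut at about 27% in these data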;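 note: 0% = DMSO wells and 100% = JAK Inhibitor I control wells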
APP 5UTR inh – APP translation inhibition; SH-SY5Y APP 5'UTR-luciferase reporter, luminescence; inhibition, % at 2 µM; hit rate 0.82% among 190,000;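 active = inhibition above a set limit, derived from the sample mean plus 3 SD, cut at about 45% in these data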
* hit, by the source's call; . = not tested or not shown. Shown are actives, neighbours in structure and some others; about 9.6% of the full set was active somewhere.

SMILES	Ba/F3 V617F tox	Lmaj promast	MT stabilizer	b-catenin transl	BaF3 parental	APP 5UTR inh
COc1cc(C=O)ccc1OCCOCCOc1ccc(Cl)cc1	3.1	-3.0	1.4	-1.8	5.0	7.5
C=CCOc1ccc(Br)cc1CNCCO	-4.4	9.4	3.8	3.1	1.6	1.5
Cc1ccc(Cn2ccc(NC(=O)CCSc3nc(-c4ccco4)cc(C(F)(F)F)n3)n2)cc1	-4.9	9.8	35.7*	1.1	3.5	-7.4
COc1ccccc1N(C1=NCCCS1)S(=O)(=O)c1ccc(C(C)(C)C)cc1	1.8	19.6	4.0	0.2	8.1	-0.6
Cn1c(/C=C/c2ccc([N+](=O)[O-])o2)nc2ccccc2c1=O	87.3*	100.5*	1.8	11.6	67.0*	36.7
Cc1ccc2nc(SCC(=O)Nc3cc([N+](=O)[O-])ccc3F)[nH]c2c1	-2.9	11.7	2.8	-0.3	1.5	-2.1
COc1ccc(/C=N/NC(=O)c2ccc(N)cc2)cc1Cn1cc([N+](=O)[O-])cn1	-3.0	1.4	12.4*	0.3	0.1	11.9
Oc1c(Cl)cc(Cl)cc1/C=C/c1ccc2cccc(O)c2n1	1.5	45.7	5.1	-1.6	15.3	-3.6
CCOc1ccc(C(Nc2cccnc2)c2cc(Cl)c3cccnc3c2O)cc1 (centres undefined)	3.1	89.5*	3.4	0.0	9.7	8.4
Cc1ccc(-n2c(Cn3nc(C(F)(F)F)cc3C)n[nH]c2=S)cc1	2.1	-4.4	2.7	2.3	6.9	-14.3
COc1ccc(NC(=S)N2CCC(C(=O)N3CCCCCC3)CC2)cc1	-3.9	-7.0	3.6	-1.5	-2.5	-6.6
CCC(C)NC(=S)Nc1ccccc1 (centres undefined)	2.2	.	.	0.5	-2.4	.
COc1ccccc1NC(=O)N1CCN(C)CC1	-3.8	-7.2	2.5	2.1	6.1	-0.4
N#CC1=C(N)NC(SCC(=O)c2ccccc2)=C(C#N)C12CCCC2	2.9	18.6	2.8	3.3	7.4	-21.6
CN(C)c1ccc2nc3ccc(=[N+](C)C)cc-3sc2c1	97.1*	100.3*	4.4	0.4	101.4*	61.6*
O=C(Nc1cccc(Cl)c1N1CCOCC1)c1ccc([N+](=O)[O-])o1	-2.9	.	.	2.7	-4.6	.
Cc1ccc(NC(=S)N2CCC(N(C)CC3CCCO3)CC2)cc1C (centres undefined)	-2.9	86.5*	2.2	1.3	6.8	-15.4
COc1cc(OC)nc(Oc2ccccc2C(=O)Oc2ccc(F)cc2Cl)n1	-1.3	-2.5	1.9	.	-2.2	-9.6
Cn1c(CN2CCCC(C(=O)c3ccc4c(c3)OCO4)C2)nc2ccccc21 (centres undefined)	-2.3	34.9	2.4	-3.8	-2.1	-36.9
O=C(c1ccc(Cn2c(=S)[nH]c3ccccc3c2=O)cc1)N1CCN(c2ccccn2)CC1	0.3	99.8*	5.0	-3.5	5.0	-12.1
Cc1cccc(CCN2CCC(C(=O)c3ccc(NS(C)(=O)=O)cc3)CC2)n1	-2.6	.	.	-1.0	-2.8	.
Cc1cc[n+](CC(=O)c2ccccc2)c2ccccc12	-2.9	-2.4	3.1	-0.7	9.9	-9.3
OCCNc1nc(Nc2cccc(O)c2)nc2ccccc12	-3.0	.	.	0.9	-11.6	.
O=c1c(S(=O)(=O)c2ccc(Cl)cc2)cn(Cc2ccccc2)c2ccc(F)cc12	1.2	91.0*	2.4	-3.9	2.8	-2.5
O=C(CCl)N1N=C(c2cccs2)CC1c1ccco1 (centres undefined)	0.4	95.6*	4.7	-0.2	2.5	10.6
SMILES	Ba/F3 V617F tox	Lmaj promast	MT stabilizer	b-catenin transl	BaF3 parental	APP 5UTR inh
COc1ccc(NC(=O)Nc2ccc(Br)cn2)cc1	0.6	0.4	5.1	-1.5	-0.3	-93.8
CCC(C)N1CC(O)=C(c2nc3ccccc3[nH]2)C1=N (centres undefined)	-0.8	12.6	2.9	-7.5	89.8*	-34.7
Cn1nc(-c2ccc(N3CCN(CCO)CC3)c([N+](=O)[O-])c2)c2ccccc2c1=O	-3.1	98.6*	1.7	-0.1	7.0	-21.9
CCOc1ccc(-c2nnc(-c3ccccc3)n2-c2ccccc2)cc1	0.4	65.2*	2.0	3.6	1.2	-15.0
O=c1[nH]c(CSc2ncnc3sc(-c4ccccc4)cc23)nc2ccccc12	-3.2	.	.	2.4	3.5	.
O=C(O)c1cn(C2CC2)c2cc(N3CCOCC3)c(F)cc2c1=O	-1.4	-1.5	3.0	.	3.4	7.3
CCOC(=O)C(=Cc1ccc(-n2cncn2)cc1)C(=O)OCC	0.0	77.5*	5.6	2.8	-0.2	-2.3
COc1ccc2cc(-c3[nH]ncc3CN3CCCC3c3nonc3C)ccc2c1 (centres undefined)	-1.2	23.7	10.7*	2.1	11.5	-40.2
CCC1CCCCN1CCCNC(=O)c1cn(CC)c2ccc(S(=O)(=O)N3CCc4ccccc4C3)cc2c1=O (centres undefined)	3.9	98.2*	1.7	-2.4	14.2	6.7
Cc1cccc(/C=C/C(=O)c2cc(Br)ccc(=O)c2O)c1	-4.8	99.6*	1.3	-1.5	-3.2	-5.8
CCCCNCc1cc(Cl)c(OCCC)c(OCC)c1	4.5	90.3*	1.2	-17.4	5.4	.
COc1ccc(-c2nc3ccccc3n2Cc2ccccc2)cc1	-4.8	53.4*	1.3	.	-0.7	0.1
Cc1ccccc1-n1c(SCC(=O)NC(N)=O)nc2sc(-c3ccccc3)cc2c1=O	4.2	60.9*	1.4	-2.2	7.2	9.2
CCCCN(C(=O)c1cc2ccccc2o1)c1c(N)n(CC(C)C)c(=O)[nH]c1=O	-2.8	1.9	3.7	.	4.7	54.5*
O=C(NCc1ccccc1)Nc1cccn(Cc2ccc(F)cc2)c1=O	-1.8	3.0	4.1	-1.5	3.1	1.7
Cc1ccc(-c2csc(=Nc3cccnc3)n2CCCN2CCCC2=O)cc1C	64.1*	19.1	4.7	-1.2	54.0*	11.2
O=C(CSc1oc(-c2cccs2)nc1S(=O)(=O)c1ccccc1)NC1CCCCC1	1.9	98.0*	1.6	2.4	5.2	-1.0
O=C(Cn1nc(CNc2ccc(Cl)cc2)[n+]2c1CCCCC2)c1ccc(Br)cc1	-1.8	59.1*	7.0	0.2	0.4	-13.4
Cc1cc(C(=O)CCl)c(C)n1CCc1ccc(Cl)cc1	-0.8	100.5*	3.7	36.1	3.3	31.8
Cc1ccc(NC(=S)N/N=C/c2c(Cl)cccc2Cl)c(C)c1	69.8*	0.1	13.4*	99.4*	71.9*	95.4*
O=c1[nH]c(=O)n(-c2ccccc2)c2c1C(C(F)(F)F)(C(F)(F)F)N=C(C1CCCCC1)N2	3.8	44.4	2.9	-2.0	39.5*	3.2
Cn1cnnc1SC1c2cccc3cccc(c23)C1NS(=O)(=O)c1ccc(Cl)cc1 (centres undefined)	-2.4	53.2*	1.4	-4.1	3.5	-9.8
